Results on two molecules are retold here after publication PMC9250355 (Molecular Biology of the Cell, 2022).

Test [1] deals with S. pombe strains (pxl1 wild type and pxl1 mutants). Nature of the test: Serial dilution growth assay in the presence of LatA. In kind it is cell-based. The conditions noted are these: low-dose LatA (0.20 μM), 32°C. The gist of the method:
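Strains were grown in liquid YE at 25°C. Three 10-fold serial dilutions starting at 4 × 10^6 cells/ml were spotted on YE agar containing 0.20 µM LatA or DMSO. Plates were incubated at 32°C for 2–5 d, then colonies were imaged by scanner.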

In test [2] the target is Pxl1 PxxP^6 peptide (residues 177–188), biotin-labeled (S. pombe).

In the case of `C/C1=C/C(=O)O[C@@H]2C[C@@H](CC[C@H](C)/C=C\C=C\CC1)O[C@@](O)([C@@H]1CSC(=O)N1)C2` [LatA, latrunculin A], the “sensitivity of pxl1 mutants to LatA” value in test [1] is listed as “no evidence of sensitivity”.

B1: GST-Cdc15C1 (residues 600–end) (domain or fragment)
chain: MRRRQSTSVDDEAPVSLSKTSSSTRLNGLGYHSRNTSIASDIDGVPKKSTLGAPPAAHTSAQMQRMSNSFASQTKQVFGEQRTENSARESLRHSRSNMSRSPSPMLSRRSSTLRPSFERSASSLSVRQSDVVSPAPSTRARGQSVSGQQRPSSSMSLYGEYNKSQPQLSMQRSVSPNPLGPNRRSSSVLQSQKSTSSNTSNRNNGGYSGSRPSSEMGHRYGSMSGRSMRQVSQRSTSRARSPEPTNRNSVQSKNVDPRATFTAEGEPILGYVIALYDYQAQIPEEISFQKGDTLMVLRTQEDGWWDGEIINVPNSKRGLFPSNFVQTV
The term Kd denotes the constant that tells how readily two partners part at equilibrium. In turn, B1 returned a Kd in test [2] of 1900 nM.
